# Laboratory results taken from ChEMBL document CHEMBL3259708, “Thienoquinolines as novel disruptors of the PKCε/RACK2 protein-protein interaction” (J Med Chem, 2014).
# The source made the active and inactive calls. No cut-off for these calls is given here.
# Experiments:
# HeLa [1] = assay: Antimigratory activity against human HeLa cells expressing doxycycline-inducible PKCepsilon at 25 uM after 24 hrs by scratch migration assay; assay type: functional, cell-based
# Procedure, shortened: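 HeLa cells carrying doxycycline-inducible constitutively active PKCε grown to log phase; ~1 mm scratch made in monolayer with pipet tip, washed with PBS, then given 2 μg/mL doxycycline plus 25 μM test agent for 24 h; controls untreated or doxycycline plus DMSO; gap closure viewed by microscope.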
# [2] = biological target: Protein kinase C eta type (Homo sapiens) (UniProt P24723); assay: Inhibition of PKCeta (unknown origin) at 50 uM
# HeLa [3] = assay: Antiinvasive activity against human HeLa cells expressing doxycycline-inducible PKCepsilon at 25 uM after 24 hrs; assay type: functional, cell-based
# Procedure, shortened: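 Invasion of HeLa cells carrying doxycycline-inducible constitutively active PKCε, PKCε expression induced with doxycycline, through reconstituted basement membrane matrix using a commercial invasion kit per manufacturer; mean of three experiments, normalized to control (100%), t test.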
# [4] = biological target: T1, Protein kinase C epsilon type (Homo sapiens) (UniProt Q02156); assay: (§1) Inhibition of recombinant PKCepsilon (unknown origin)-MBP-tagged RACK2 interaction after 1 hr by ELISA-based assay relative to untreated control; set-up: residual binding, % of control: concentration or dose not given beside the values; settings: for residual binding, % of control: values are per cent of control
# T1 sequence (whole entry): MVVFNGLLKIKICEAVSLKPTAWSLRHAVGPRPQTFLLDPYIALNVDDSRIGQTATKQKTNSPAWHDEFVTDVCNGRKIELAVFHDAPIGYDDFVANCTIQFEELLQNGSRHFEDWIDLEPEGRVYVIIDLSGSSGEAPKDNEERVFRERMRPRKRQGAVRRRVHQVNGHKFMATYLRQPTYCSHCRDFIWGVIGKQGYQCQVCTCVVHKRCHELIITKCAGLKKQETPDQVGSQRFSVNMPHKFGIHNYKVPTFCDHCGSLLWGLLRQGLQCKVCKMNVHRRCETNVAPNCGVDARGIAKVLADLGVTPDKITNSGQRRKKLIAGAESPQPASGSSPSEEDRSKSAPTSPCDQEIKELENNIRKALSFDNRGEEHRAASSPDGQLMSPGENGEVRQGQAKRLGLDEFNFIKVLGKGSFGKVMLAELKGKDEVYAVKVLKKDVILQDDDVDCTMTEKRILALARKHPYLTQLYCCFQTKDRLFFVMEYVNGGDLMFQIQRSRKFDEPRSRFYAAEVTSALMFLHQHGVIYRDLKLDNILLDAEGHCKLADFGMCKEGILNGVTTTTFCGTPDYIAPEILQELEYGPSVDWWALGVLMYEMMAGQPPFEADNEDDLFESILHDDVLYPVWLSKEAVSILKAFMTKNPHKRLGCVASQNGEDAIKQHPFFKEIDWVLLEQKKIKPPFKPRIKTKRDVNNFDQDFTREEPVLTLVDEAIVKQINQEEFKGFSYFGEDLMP
# Procedure, shortened: (§2)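 ELISA: plates coated with 100 ng recombinant PKCε in 20 mM Tris-HCl/100 mM NaCl pH 7.5 overnight at 4 °C, blocked with 3% BSA; PKCε activated 10 min at 30 °C with 60 μg/mL phosphatidylserine and 100 nM TPA; RACK2-MBP preincubated with agent 30 min, then 500 ng added for 1 h binding; anti-RACK2/HRP detection, ABTS at 420 nm; four experiments, quadruplicates, normalized to control; IC50 via CalcuSyn.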
# [5] = biological target: T2, Protein kinase C epsilon type (Homo sapiens, UniProt Q02156); assay: as §1; procedure, shortened: as §2
# T2 sequence (Q02156 whole entry): T1 sequence (whole entry)
# [6] = biological target: Tyrosine-protein kinase BTK (Homo sapiens) (UniProt Q06187); assay: Inhibition of BTK (unknown origin) at 25 uM; values are per cent of control
# Gallus gallus = organism: Gallus gallus; assay: Antiangiogenic activity in chicken egg assessed as inhibition of VEGF-induced angiogenesis at 10 ng after 5 days by microscopic analysis; assay type: functional
# Procedure, shortened: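 Hen eggs incubated 3 days at 37 °C, opened, incubated 7 more days; VEGF and test agent added on day 10; after 5 further days, vessel formation inspected by microscope.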
# [7] = biological target: T1, Protein kinase C epsilon type (Homo sapiens); assay: Inhibition of TPA-induced PKCepsilon Ser729 phosphorylation in human PC3 cell membrane at 25 to 50 uM by densitometric analysis; assay type: cell-based; settings: PC-3
# Procedure, shortened: (§3)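 PC-3 cells starved 16 h, agent 30 min, then 50 nM TPA 5 min; lysed and split into cytosolic and membrane fractions; Western blot for PKCε, PKCε pSer729 or PKCδ, with IGFI-βR (membrane) and GAPDH (cytosol) loading controls; densitometry of four independent experiments, normalized to control, t test.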
# [8] = biological target: T1, Protein kinase C epsilon type (Homo sapiens); assay: Inhibition of TPA-induced PKCepsilon translocation to cell membrane in human PC3 cells at 50 uM by immunofluorescence analysis; assay type: cell-based; settings: PC-3
# Procedure, shortened: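 PC-3 cells on poly-L-lysine coverslips treated with agent 30 min then 100 nM TPA 5 min; fixed in 4% paraformaldehyde/4% sucrose, permeabilized, stained for PKCε with fluorescent secondary, imaged by microscopy; three independent experiments.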
# [9] = biological target: T1, Protein kinase C epsilon type (Homo sapiens); assay: Inhibition of recombinant PKCepsilon (unknown origin)-MBP-tagged RACK2 interaction at 25 uM after 1 hr by ELISA-based assay relative to untreated control; values are per cent of control
# [10] = biological target: T1, Protein kinase C epsilon type (Homo sapiens); assay: (§4) Inhibition of PKCepsilon-induced phosphorylation of Elk1 in human HeLa cells after 4 hrs by luciferase reporter gene assay; assay type: cell-based
# Procedure, shortened: (§5)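 PathDetect HeLa-HLR Elk-1 trans-reporting cells (200 000/well, grown 24 h) starved 16 h in 0.5% FBS medium; agent 30 min, 50 nM TPA 5 min, washed, then 4 h in starvation medium with agent; luciferase read on 20 μg lysate protein; mean ±SD of three experiments normalized to control; IC50 by CalcuSyn.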
# [11] = biological target: T2, Protein kinase C epsilon type; assay: as §4; assay type: cell-based; procedure, shortened: as §5
# [12] = biological target: Protein kinase C beta type (Homo sapiens) (UniProt P05771); assay: Inhibition of PKCbeta1 (unknown origin) at 50 uM
# HeLa [13] = assay: Antiproliferative activity against human HeLa cells expressing luciferase gene up to 50 uM; assay type: cell-based
# Procedure, shortened: (§6)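 HeLa-HLR and PC-3 cells seeded ~10 000/well; agent added after 4 h at various concentrations for 72 h; growth read by SRB assay; mean ±SD of three independent experiments, triplicate samples each.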
# [14] = biological target: Protein kinase C alpha type (Homo sapiens) (UniProt P17252); assay: Inhibition of PKCalpha (unknown origin) at 50 uM
# [15] = biological target: T1, Protein kinase C epsilon type (Homo sapiens); assay: Inhibition of phosphorylated form of PKCepsilon translocation to cell membrane in human PC3 cells at 25 to 50 uM by densitometric analysis; assay type: cell-based; settings: PC-3; procedure, shortened: as §3
# [16] = biological target: Mitogen-activated protein kinase 3 (Homo sapiens) (UniProt P27361); assay: Inhibition of ERK1 (unknown origin) at 25 uM; values are per cent of control
# [17] = biological target: T1, Protein kinase C epsilon type (Homo sapiens); assay: Inhibition of recombinant PKCepsilon (unknown origin)-MBP-tagged RACK2 interaction at 10 uM after 1 hr by ELISA-based assay relative to untreated control; settings: values are per cent of control; procedure, shortened: as §2
# [18] = biological target: T3, NUAK family SNF1-like kinase 1 (Homo sapiens) (UniProt O60285); assay: Inhibition of NUAK1 (unknown origin) at 25 uM; values are per cent of control
# T3 sequence (whole entry): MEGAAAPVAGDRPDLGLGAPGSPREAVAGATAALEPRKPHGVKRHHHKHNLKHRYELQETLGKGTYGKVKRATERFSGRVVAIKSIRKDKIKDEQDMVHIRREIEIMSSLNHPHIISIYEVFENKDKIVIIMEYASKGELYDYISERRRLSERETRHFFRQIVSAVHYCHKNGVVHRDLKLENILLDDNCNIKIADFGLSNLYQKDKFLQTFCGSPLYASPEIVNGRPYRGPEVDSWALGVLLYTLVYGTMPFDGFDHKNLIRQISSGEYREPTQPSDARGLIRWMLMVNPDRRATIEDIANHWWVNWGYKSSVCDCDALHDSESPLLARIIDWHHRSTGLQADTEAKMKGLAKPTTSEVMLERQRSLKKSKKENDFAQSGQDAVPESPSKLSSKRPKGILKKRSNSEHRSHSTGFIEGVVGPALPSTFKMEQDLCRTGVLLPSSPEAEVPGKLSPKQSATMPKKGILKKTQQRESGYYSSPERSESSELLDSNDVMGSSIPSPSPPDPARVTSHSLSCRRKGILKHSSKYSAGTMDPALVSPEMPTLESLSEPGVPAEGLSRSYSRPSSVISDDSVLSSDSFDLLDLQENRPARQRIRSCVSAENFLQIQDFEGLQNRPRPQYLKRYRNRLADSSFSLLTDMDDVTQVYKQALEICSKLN
# [19] = biological target: T1, Protein kinase C epsilon type (Homo sapiens); assay: Inhibition of PKCepsilon-induced phosphorylation of MARCKS in human HeLa cells at 50 uM by SDS-PAGE analysis; assay type: cell-based
# Procedure, shortened: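 HeLa cells serum-starved 16 h, treated with 50 μM agent for 30 min with 100 nM TPA for the last 10 min; 150 μg lysate protein on SDS 8–16% gels, blotted for MARCKS pSer152/156 with tubulin loading control; densitometry of three independent experiments.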
# [20] = biological target: Protein kinase C beta type (Homo sapiens) (UniProt P05771); assay: Inhibition of recombinant GST-tagged PKCbeta2 (unknown origin)-His-tagged RACK1 interaction after 1 hr by ELISA-based assay relative to untreated control
# Procedure, shortened: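 ELISA: 200 ng His-tagged RACK1 coated overnight at 4 °C; agent added 30 min at room temperature; 500 ng GST-PKCβII activated with CaCl2, phosphatidylserine and TPA for 10 min, then bound 1 h; detected with anti-GST and HRP secondary, ABTS colour at 420 nm.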
# [21] = biological target: T1, Protein kinase C epsilon type (Homo sapiens); assay: Inhibition of PKCepsilon translocation to cell membrane in human PC3 cells at 25 to 50 uM by densitometric analysis; assay type: cell-based; settings: PC-3; procedure, shortened: as §3
# PC-3 = assay: Antiproliferative activity against human PC3 cells expressing luciferase gene up to 50 uM; assay type: cell-based; procedure, shortened: as §6
# [22] = biological target: Protein kinase C delta type (Homo sapiens) (UniProt Q05655); assay: Inhibition of PKCdelta translocation to cell membrane in human PC3 cells at 25 to 50 uM by densitometric analysis; assay type: cell-based; settings: PC-3; procedure, shortened: as §3
# [23] = biological target: Ribosomal protein S6 kinase alpha-3 (Homo sapiens) (UniProt P51812); assay: Inhibition of RSK2 (unknown origin) at 25 uM; values are per cent of control
# [24] = biological target: Serine/threonine-protein kinase pim-3 (Homo sapiens) (UniProt Q86V86); assay: Inhibition of PIM3 (unknown origin) at 25 uM; values are per cent of control
# Chain of Protein kinase C beta type (Homo sapiens) (P05771 2-671 limits assumed): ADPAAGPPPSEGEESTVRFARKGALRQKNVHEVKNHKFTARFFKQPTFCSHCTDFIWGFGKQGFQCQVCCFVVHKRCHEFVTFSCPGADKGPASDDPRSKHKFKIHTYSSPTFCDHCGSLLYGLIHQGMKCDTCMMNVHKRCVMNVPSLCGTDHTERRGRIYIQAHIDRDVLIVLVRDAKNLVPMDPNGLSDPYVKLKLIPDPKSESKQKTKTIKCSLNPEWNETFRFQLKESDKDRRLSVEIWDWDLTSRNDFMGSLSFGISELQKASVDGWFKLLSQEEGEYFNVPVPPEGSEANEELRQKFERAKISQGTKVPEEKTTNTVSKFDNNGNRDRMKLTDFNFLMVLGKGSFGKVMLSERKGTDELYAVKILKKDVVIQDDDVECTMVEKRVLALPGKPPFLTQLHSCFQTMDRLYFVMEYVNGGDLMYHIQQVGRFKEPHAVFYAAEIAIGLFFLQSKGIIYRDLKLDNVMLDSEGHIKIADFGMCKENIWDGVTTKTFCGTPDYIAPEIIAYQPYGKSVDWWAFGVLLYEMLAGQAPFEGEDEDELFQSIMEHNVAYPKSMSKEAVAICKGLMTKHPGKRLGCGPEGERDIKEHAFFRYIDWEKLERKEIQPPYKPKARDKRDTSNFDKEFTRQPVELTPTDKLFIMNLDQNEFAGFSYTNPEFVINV
# Chain of Ribosomal protein S6 kinase alpha-3 (Homo sapiens) (P51812 whole entry): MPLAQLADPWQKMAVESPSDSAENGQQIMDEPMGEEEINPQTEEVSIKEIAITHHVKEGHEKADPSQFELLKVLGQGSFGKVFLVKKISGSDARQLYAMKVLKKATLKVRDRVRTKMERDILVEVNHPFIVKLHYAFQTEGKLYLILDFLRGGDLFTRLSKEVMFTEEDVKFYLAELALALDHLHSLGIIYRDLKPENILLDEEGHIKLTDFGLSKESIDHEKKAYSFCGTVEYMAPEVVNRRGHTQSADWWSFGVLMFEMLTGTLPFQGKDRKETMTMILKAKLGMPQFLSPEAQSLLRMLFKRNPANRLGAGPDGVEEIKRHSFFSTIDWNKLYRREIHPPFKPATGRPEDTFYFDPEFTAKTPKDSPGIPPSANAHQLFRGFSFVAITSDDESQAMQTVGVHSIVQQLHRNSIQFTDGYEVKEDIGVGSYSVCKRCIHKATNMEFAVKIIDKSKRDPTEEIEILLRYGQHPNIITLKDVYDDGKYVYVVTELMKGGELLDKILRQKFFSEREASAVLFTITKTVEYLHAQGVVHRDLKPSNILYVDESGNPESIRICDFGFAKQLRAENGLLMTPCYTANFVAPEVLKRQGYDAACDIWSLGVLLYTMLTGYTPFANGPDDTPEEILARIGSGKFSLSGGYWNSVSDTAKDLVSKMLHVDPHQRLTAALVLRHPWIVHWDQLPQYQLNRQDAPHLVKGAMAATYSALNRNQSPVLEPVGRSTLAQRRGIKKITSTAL
# Chain of Protein kinase C eta type (Homo sapiens) (P24723 whole entry): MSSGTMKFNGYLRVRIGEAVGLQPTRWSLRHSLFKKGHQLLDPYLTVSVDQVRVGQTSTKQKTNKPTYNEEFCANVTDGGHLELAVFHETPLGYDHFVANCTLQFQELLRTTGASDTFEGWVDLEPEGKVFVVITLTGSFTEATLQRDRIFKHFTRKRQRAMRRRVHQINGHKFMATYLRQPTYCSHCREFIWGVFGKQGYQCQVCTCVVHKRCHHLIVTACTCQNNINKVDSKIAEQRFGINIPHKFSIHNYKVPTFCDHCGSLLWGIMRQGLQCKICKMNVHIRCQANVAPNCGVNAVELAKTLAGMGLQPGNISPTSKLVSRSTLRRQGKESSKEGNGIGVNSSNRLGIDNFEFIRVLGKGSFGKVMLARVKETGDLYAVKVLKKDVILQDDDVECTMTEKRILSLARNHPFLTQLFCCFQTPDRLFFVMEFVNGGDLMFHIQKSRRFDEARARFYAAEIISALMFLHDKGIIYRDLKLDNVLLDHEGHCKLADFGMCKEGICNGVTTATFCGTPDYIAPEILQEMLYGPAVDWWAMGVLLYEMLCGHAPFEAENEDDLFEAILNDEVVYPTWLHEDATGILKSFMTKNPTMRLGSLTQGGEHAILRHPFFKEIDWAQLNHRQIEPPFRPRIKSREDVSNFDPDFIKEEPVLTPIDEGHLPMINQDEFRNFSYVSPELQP
# Chain of Tyrosine-protein kinase BTK (Homo sapiens) (Q06187 whole entry): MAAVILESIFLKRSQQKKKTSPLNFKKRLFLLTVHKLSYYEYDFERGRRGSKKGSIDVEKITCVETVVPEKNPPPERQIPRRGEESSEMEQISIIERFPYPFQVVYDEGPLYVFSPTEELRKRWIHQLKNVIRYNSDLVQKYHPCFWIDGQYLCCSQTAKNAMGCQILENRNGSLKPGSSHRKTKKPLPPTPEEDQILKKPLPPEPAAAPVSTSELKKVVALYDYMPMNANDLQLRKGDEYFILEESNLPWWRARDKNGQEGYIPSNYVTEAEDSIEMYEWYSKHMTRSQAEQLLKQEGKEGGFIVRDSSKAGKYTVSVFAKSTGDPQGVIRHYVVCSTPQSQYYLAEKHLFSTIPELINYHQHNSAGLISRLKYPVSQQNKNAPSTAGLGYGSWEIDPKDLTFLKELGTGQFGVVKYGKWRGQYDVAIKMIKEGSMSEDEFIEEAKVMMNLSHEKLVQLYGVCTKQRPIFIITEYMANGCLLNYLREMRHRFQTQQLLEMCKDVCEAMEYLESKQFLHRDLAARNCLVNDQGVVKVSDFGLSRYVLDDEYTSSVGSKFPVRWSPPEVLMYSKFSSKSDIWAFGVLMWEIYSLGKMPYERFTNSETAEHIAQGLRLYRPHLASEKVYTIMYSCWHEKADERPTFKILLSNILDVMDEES
# Chain of Mitogen-activated protein kinase 3 (Homo sapiens) (P27361 whole entry): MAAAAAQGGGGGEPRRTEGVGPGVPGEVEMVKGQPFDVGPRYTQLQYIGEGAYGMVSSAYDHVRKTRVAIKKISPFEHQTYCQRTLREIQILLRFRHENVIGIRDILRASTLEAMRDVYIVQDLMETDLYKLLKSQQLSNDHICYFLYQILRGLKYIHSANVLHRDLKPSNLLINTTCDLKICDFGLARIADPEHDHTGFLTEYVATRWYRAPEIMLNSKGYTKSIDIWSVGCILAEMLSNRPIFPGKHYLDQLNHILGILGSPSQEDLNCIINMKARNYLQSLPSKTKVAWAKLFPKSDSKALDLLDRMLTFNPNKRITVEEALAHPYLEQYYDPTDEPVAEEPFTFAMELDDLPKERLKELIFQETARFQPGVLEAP
# Chain of Protein kinase C delta type (Homo sapiens) (Q05655 whole entry, looked up): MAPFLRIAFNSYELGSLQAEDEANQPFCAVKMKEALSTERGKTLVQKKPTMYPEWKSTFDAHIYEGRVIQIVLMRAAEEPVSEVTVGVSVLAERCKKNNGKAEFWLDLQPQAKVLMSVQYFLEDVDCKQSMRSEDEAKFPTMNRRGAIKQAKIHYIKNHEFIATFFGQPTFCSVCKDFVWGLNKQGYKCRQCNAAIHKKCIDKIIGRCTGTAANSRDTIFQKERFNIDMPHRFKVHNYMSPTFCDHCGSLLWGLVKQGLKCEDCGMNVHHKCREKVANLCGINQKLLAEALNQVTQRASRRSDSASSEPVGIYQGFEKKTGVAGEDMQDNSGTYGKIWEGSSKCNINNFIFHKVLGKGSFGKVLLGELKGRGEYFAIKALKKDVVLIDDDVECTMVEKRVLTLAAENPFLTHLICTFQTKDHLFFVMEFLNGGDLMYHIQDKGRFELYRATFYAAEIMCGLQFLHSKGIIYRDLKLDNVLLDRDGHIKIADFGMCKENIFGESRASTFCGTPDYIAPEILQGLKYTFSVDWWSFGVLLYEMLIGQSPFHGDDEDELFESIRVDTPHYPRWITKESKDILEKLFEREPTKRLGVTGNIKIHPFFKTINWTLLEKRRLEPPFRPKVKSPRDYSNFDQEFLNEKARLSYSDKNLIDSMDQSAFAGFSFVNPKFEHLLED
smiles,measurement,setting,value
CC(=O)c1cccc(NC(=O)c2sc3nc4cc5c(cc4cc3c2N)OCCO5)c1,inhibition,HeLa [1],Active
same,inhibition,[2],80%
same,inhibition,HeLa [3],Active
same,inhibition,[4],Dose-dependent effect
same,IC50,[5],5.9 µM
same,residual activity,[6],42%
same,inhibition,Gallus gallus,Active
same,inhibition,[7],inactive
same,inhibition,[8],Active
same,residual activity,[9],13.3%
same,inhibition,[10],Dose-dependent effect
same,IC50,[11],11.2 µM
same,inhibition,[12],80%
same,Activity,HeLa [13],Non-toxic
same,inhibition,[14],80%
same,inhibition,[15],Active
same,residual activity,[16],55%
same,"residual binding, % of control",[17],23.6%
same,residual activity,[18],49%
same,inhibition,[19],Active
same,inhibition,[20],inactive
same,inhibition,[21],Active
same,Activity,PC-3,Non-toxic
same,inhibition,[22],inactive
same,residual activity,[23],27%
same,residual activity,[24],46%
CO/N=C(\C)c1cccc(NC(=O)c2sc3nc4cc5c(cc4cc3c2N)OCCO5)c1,"residual binding, % of control",[4],48.3%
CC(=O)c1cccc(NC(=O)c2cc3cc4cc5c(cc4nc3s2)OCO5)c1,"residual binding, % of control",[4],51.2%
CCOc1ccc2nc(NC(=O)c3sc4nc5cc(OC)ccc5cc4c3N)sc2c1,"residual binding, % of control",[4],37.7%
same,IC50,[5],25.5 µM
C/C(=N\OCC(=O)O)c1cccc(NC(=O)c2sc3nc4cc5c(cc4cc3c2N)OCCO5)c1,"residual binding, % of control",[4],59.3%
C/C(=N\O)c1cccc(NC(=O)c2sc3nc4cc5c(cc4cc3c2N)OCCO5)c1,"residual binding, % of control",[4],46.2%
COc1ccc(NC(=O)c2sc3nc4ccccc4cc3c2N)cc1,"residual binding, % of control",[4],42.7%
O=C1NC(=O)N(Cc2ccccc2)C(=O)/C1=C\c1ccc2c(c1)OCO2,IC50,[5],28.5 µM
CC(=O)c1cccc(NC(=O)c2cc3cc4cc5c(cc4nc3s2)OCCO5)c1,"residual binding, % of control",[4],64.9%
COC(=O)c1cccc(NC(=O)c2sc3nc4cc5c(cc4cc3c2N)OCCO5)c1,"residual binding, % of control",[4],90.9%
COC(=O)c1cccc(NC(=O)c2sc3nc4cc5c(cc4cc3c2N)OCO5)c1,"residual binding, % of control",[4],30.8%
CCOc1ccc2nc3sc(C(=O)Nc4ccc(F)cc4)c(N)c3cc2c1,"residual binding, % of control",[4],60.5%
